According to ChEMBL document CHEMBL1155895, “(9S)-9-(2-hydroxy-4,4-dimethyl-6-oxo-1-cyclohexen-1-yl)-3,3-dimethyl-2,3,4,9-tetrahydro-1H-xanthen-1-one, a selective and orally active neuropeptide Y Y5 receptor antagonist” (J Med Chem, 2008):

Experiments:
[1] = tested on: Rattus norvegicus; assay: Inhibition of D-Trp34-NPY-induced food intake in po dosed Sprague-Dawley rat; format: functional, organism-based
[2] = Tmax in Sprague-Dawley rat at 10 mg/kg, po; format: ADME, organism-based; set-up: dose 10 mg/kg, route oral; conditions: in vivo
Summary of the method: (§1)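 SD rats dosed orally with 10 mg/kg, as either the single enantiomer or the racemate; n = 3 animals per dose. Plasma levels of both enantiomers followed over time to build concentration–time profiles, from which PK parameters were taken.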

[3] = target: T1, Neuropeptide Y receptor type 5 (Homo sapiens, UniProt Q15761); assay: Displacement of [125I]PYY from human recombinant neuropeptide Y5 receptor expressed in thymidine kinase deficient […]; format: cell-based
T1 sequence (Q15761 whole entry): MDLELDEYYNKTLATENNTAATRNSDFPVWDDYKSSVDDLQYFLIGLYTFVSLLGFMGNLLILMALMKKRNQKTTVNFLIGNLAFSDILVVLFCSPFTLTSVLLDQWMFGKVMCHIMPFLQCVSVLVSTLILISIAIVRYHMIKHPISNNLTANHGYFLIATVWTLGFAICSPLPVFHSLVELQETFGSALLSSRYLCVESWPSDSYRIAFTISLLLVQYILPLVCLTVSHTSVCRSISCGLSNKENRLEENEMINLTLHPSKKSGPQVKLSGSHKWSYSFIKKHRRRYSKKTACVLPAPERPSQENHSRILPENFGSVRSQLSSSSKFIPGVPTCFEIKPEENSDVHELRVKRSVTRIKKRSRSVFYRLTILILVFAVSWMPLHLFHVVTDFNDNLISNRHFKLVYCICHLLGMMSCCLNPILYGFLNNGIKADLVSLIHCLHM

[4] = Cmax in Sprague-Dawley rat at 10 mg/kg, po; format: ADME, organism-based; set-up: dose 10 mg/kg, route oral; conditions: in vivo; summary of the method: as §1
[5] = target: T1, Neuropeptide Y receptor type 5; assay: Antagonist activity at human recombinant neuropeptide Y5 receptor expressed in CHO cells coexpressing Gqi5 assessed as inhibition of neuropeptide Y-induced increase in intracellular calcium concentration; format: functional, cell-based
Summary of the method: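 Human recombinant Y5 receptor co-expressed with Gqi5 in CHO cells. Cells stimulated with 100 nM NPY. Antagonism read as inhibition of the NPY-evoked intracellular Ca2+ rise, reported as IC50.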

[6] = Half life in Sprague-Dawley rat at 10 mg/kg, po; format: ADME, organism-based; set-up: dose 10 mg/kg, route oral; conditions: in vivo; summary of the method: as §1
[7] = Ratio of drug level in brain to plasma in Sprague-Dawley rat at 10 mg/kg, po; format: ADME, organism-based; set-up: dose 10 mg/kg, route oral
[8] = Fraction unbound in Sprague-Dawley rat plasma at 10 mg/kg, po; format: ADME, organism-based; set-up: dose 10 mg/kg, route oral
[9] = tested on: Mus musculus; assay: Toxicity in ICR mouse assessed as gross behavioral adverse effects at 150 mg/kg, po; format: organism-based; set-up: dose 150 mg/kg, route oral; conditions: in vivo
Summary of the method: (§2)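 Mice were given a single oral dose of 150 mg/kg and observed for gross behaviour. The scored signs were psychomotor activity, motor activity, muscle tone, CNS excitation, autonomic responses and reflexes. Deaths were recorded at any time after dosing. This was run as a gross-behaviour screen before the in vivo efficacy studies.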

[10] = tested on: Mus musculus; assay: Toxicity in ICR mouse assessed as mortality at 150 mg/kg, po; format: organism-based; set-up: dose 150 mg/kg, route oral; conditions: in vivo; summary of the method: as §2
[11] = target: T2, Neuropeptide Y receptor type 2 (Homo sapiens, UniProt P49146); assay: Inhibition of human neuropeptide Y2 receptor
T2 sequence (P49146 whole entry): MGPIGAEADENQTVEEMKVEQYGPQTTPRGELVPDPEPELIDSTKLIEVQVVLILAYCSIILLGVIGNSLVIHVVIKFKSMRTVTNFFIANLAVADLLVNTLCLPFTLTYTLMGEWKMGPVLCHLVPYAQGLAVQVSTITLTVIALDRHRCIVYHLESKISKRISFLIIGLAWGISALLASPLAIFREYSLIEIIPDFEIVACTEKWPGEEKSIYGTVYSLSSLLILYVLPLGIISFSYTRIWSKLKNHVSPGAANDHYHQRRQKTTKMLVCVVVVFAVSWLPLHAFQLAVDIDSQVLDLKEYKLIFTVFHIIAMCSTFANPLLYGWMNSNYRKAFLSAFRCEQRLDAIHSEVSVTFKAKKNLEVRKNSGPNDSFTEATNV

[12] = target: Neuropeptide Y receptor type 4 (Homo sapiens, UniProt P50391); assay: Inhibition of human neuropeptide Y4 receptor
[13] = target: T3, Neuropeptide Y receptor type 1 (Homo sapiens, UniProt P25929); assay: Inhibition of human neuropeptide Y1 receptor
T3 sequence (P25929 whole entry): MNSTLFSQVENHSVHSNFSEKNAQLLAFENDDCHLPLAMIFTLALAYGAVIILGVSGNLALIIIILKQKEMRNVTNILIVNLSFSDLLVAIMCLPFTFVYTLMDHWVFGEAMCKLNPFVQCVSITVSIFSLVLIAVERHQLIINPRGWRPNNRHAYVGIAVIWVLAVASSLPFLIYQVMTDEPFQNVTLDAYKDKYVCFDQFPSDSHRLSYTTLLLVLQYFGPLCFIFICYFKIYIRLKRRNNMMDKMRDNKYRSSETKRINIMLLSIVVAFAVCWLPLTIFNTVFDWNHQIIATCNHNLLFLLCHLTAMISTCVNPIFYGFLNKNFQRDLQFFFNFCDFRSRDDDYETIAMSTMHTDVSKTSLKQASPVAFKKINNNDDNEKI

Neuropeptide Y receptor type 4, sequence (P50391 whole entry): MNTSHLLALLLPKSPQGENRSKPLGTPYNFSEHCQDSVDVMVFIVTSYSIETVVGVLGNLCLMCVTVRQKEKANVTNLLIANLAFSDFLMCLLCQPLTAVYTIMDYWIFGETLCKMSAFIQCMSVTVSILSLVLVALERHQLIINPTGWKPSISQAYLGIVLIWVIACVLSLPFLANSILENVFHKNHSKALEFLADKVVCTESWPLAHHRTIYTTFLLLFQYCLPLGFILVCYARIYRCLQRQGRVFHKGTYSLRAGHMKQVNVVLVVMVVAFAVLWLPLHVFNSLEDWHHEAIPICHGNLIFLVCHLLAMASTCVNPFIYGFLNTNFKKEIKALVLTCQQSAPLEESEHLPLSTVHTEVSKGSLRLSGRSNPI

Row | SMILES | Ki [3] [nM] | IC50 [5] [nM] | further results
1 | COc1ccc2c(c1)C(C1=C(O)CC(C)(C)CC1=O)C1=C(CC(C)(C)CC1=O)O2 (configuration not stated) | 590 |  | 
2 | COc1cccc2c1OC1=C(C(=O)CC(C)(C)C1)C2C1=C(O)CC(C)(C)CC1=O (configuration not stated) | 2170 |  | 
3 | CC1(C)CC(=O)C(C2C3=C(CC(C)(C)CC3=O)Oc3c(Cl)cccc32)=C(O)C1 (configuration not stated) | 71 |  | 
4 | CCOc1ccc2c(c1)OC1=C(C(=O)CC(C)(C)C1)C2C1=C(O)CC(C)(C)CC1=O (configuration not stated) | 833 |  | 
5 | CC1(C)CC(=O)C(C2C3=C(CC(C)(C)CC3=O)Oc3ccc(Cl)cc32)=C(O)C1 (configuration not stated) | 197 |  | 
6 | COc1ccc2c(c1)OC1=C(C(=O)CC(C)(C)C1)C2C1=C(O)CC(C)(C)CC1=O (configuration not stated) | 93 |  | 
7 | CC1(C)CC(=O)C(C2C3=C(CC(C)(C)CC3=O)Oc3c(F)cccc32)=C(O)C1 (configuration not stated) | 34 | 73 | 
8 | CC1(C)CC(=O)C(C2C3=C(CC(C)(C)CC3=O)Oc3cc(F)ccc32)=C(O)C1 (configuration not stated) | 29 | 63 | 
9 | CC1(C)CC(=O)C(C2C3=C(CC(C)(C)CC3=O)Oc3cc(Cl)ccc32)=C(O)C1 (configuration not stated) | 34 | 82 | 
10 | COc1cccc2c1C(C1=C(O)CC(C)(C)CC1=O)C1=C(CC(C)(C)CC1=O)O2 (configuration not stated) | > 1000 |  | 
11 | CC1(C)CC(=O)C(C2C3=C(CC(C)(C)CC3=O)Oc3ccccc32)=C(O)C1 (racemic) | 33 | 61 | Activity [9]: Non-toxic; Activity [10]: Non-toxic; Activity [1]: Dose-dependent effect; IC50 [11]: > 10000 nM; Tmax [2]: 1 h; Cmax [4]: 2400 nM; half-life [6]: 5.2 h; IC50 [12]: > 10000 nM; IC50 [13]: > 10000 nM
12 | CCc1ccc2c(c1)OC1=C(C(=O)CC(C)(C)C1)C2C1=C(O)CC(C)(C)CC1=O (configuration not stated) | 41 |  | 
13 | Cc1ccc2c(c1)OC1=C(C(=O)CC(C)(C)C1)C2C1=C(O)CC(C)(C)CC1=O (configuration not stated) | 36 | 111 | 
14 | CC1(C)CC(=O)C(C2C3=C(CC(C)(C)CC3=O)Oc3ccc(F)cc32)=C(O)C1 (configuration not stated) | 81 |  | 
15 | CC1(C)CC(=O)C(C2C3=C(CC(C)(C)CC3=O)Oc3cc(Br)ccc32)=C(O)C1 (configuration not stated) | 36 | 81 | 

Now from value to molecule, other results behind:

Row | Ki [3] [nM] | IC50 [5] [nM] | SMILES | further results
16 | 14 | 34 | CC1(C)CC(=O)C([C@H]2C3=C(CC(C)(C)CC3=O)Oc3ccccc32)=C(O)C1 | Activity [1]: Dose-dependent effect; Tmax [2]: 0.5 h; Cmax [4]: 2500 nM; half-life [6]: 2.7 h; Kp [7]: 0.34; fraction unbound [8]: 0.27
17 | > 1000 |  | O=C1CCCC(O)=C1C1C2=C(CCCC2=O)Oc2ccccc21 (configuration not stated) | 
18 | 14 | 45 | O=C1CC2(CCC2)CC(O)=C1C1C2=C(CC3(CCC3)CC2=O)Oc2ccccc21 (configuration not stated) | 
19 | 24 | 109 | O=C1CC2(CCCCC2)CC(O)=C1C1C2=C(CC3(CCCCC3)CC2=O)Oc2ccccc21 (configuration not stated) | 
20 | 20 | 90 | CCC1(CC)CC(=O)C(C2C3=C(CC(CC)(CC)CC3=O)Oc3ccccc32)=C(O)C1 (configuration not stated) | 
21 | > 1000 | 343 | CC1(C)CC(=O)C([C@@H]2C3=C(CC(C)(C)CC3=O)Oc3ccccc32)=C(O)C1 | Kp [7]: 0.1; fraction unbound [8]: 0.1
22 | 17 | 58 | O=C1CC2(CCCC2)CC(O)=C1C1C2=C(CC3(CCCC3)CC2=O)Oc2ccccc21 (configuration not stated) | 
23 | 193 |  | CC1CC(=O)C(C2C3=C(CC(C)CC3=O)Oc3ccccc32)=C(O)C1 (configuration not stated) | 
